SIAE primary: human SIAE inhibitors, primary screen, biochemical, fluorescence polarization, FP-Rh probe, 1536-well HTS | Sialate O-acetylesterase (Homo sapiens), Q9HAT2 | SIAE FP-Rh probe binding | inhibition, % at 9.66 µM | 370,000 compounds, 0.69% hits | AID 1053197, 2014;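 active means inhibition above a cutoff: mean of compounds within the control limits plus 3 SD of those, cut at about 17% in these data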
Target sequence (Q9HAT2 whole entry, looked up): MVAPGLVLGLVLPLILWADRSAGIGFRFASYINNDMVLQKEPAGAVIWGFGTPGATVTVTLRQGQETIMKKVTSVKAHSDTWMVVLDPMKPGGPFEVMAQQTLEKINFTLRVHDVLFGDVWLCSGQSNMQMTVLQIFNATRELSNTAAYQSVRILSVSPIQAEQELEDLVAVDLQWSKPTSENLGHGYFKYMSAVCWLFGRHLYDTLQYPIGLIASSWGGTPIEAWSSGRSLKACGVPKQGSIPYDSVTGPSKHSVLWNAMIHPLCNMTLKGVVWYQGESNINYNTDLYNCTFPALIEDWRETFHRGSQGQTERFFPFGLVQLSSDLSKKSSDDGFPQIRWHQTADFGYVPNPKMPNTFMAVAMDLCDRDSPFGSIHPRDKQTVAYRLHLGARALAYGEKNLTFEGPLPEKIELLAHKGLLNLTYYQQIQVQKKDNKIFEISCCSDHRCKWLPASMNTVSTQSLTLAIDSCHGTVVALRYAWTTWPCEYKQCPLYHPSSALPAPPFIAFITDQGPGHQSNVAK
DAGLB inh: DAGLB lipase inhibitors, primary screen, biochemical, fluorescence, HTS. Diacylglycerol lipase-beta (Homo sapiens), Q8NCG7. HEK293T DAGLB membrane lysate, EnzChek fluorogenic substrate. inhibition, % at 5.17 µM. 340,000 compounds, 0.059% hits. AID 504411, 2011; in the data active means inhibition above about 34%
TCR-CD3 inh: inhibitors of human TCR-CD3 interaction, primary screen, biochemical, fluorescence, TAMRA-labeled TCR probe; 360,000 compounds, 0.37% hits; inhibition, % at 9.4 µM; T-cell receptor (TCR); in the data active means inhibition above about 19%;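 further: recombinant mutant TCR 2C K166C tagged with TAMRA read by polarization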
HTRA1 inh: HTRA1 serine protease inhibitors, primary screen, biochemical, fluorescence polarization, HTS; Q92743; recombinant HTRA1, FP-rhodamine activity-based probe; inhibition, % at 5.96 µM; 340,000 compounds, 0.5% hits; AID 504803, 2011; in the data active means inhibition above about 36%
ABHD4 inh: ABHD4 inhibitors, primary screen, biochemical, fluorescence polarization, mouse. (Lyso)-N-acylphosphatidylethanolamine lipase (Mus musculus), Q8VD66. 370,000 compounds, 0.54% hits. AID 720543, 2013. inhibition, % at 8.92 µM. purified mABHD4, FP-Rh probe fluorescence polarization;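 active means inhibition exceeding the mean over every tested compound plus 3 SD, cut at about 30% in these data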
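assay system = mABHD4 protein | compound dosing = single nominal dose of 8.92 µM, 0.89% DMSO final | read-out basis = percent inhibition of probe binding, normalized to plate controls | schedule = Enzyme–compound pre-incubation 45 min, then probe 60 min, both 25 °C | detection = fluorescence polarization, excitation 525 nm, emission 598 nm, BODIPY TMR filters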
ABHD4 confirm: ABHD4 inhibitors, retest, confirmation, biochemical, fluorescence polarization, mouse; shares compounds with ABHD4 inh; purified mABHD4, FP-Rh probe fluorescence polarization; inhibition, % at 8.92 µM; 1,800 compounds, 55% hits; AID 720658, 2013;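 active means mean inhibition across replicates above the hit cutoff set in the primary screen, cut at about 30% in these data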
Hits are given with their value; - = inactive; . = no result shown; + = active, no number. A selection: hits, their analogues and other compounds. The true share with any hit is near 1.5%.

SMILES | SIAE primary | DAGLB inh | TCR-CD3 inh | HTRA1 inh | ABHD4 inh | ABHD4 confirm
CC(=O)N1CCN(c2ccc(NC(=O)c3cccc(C)c3)cc2)CC1 | - | - | - | - | - | .
CCc1ccc(C=NN2CCN(Cc3ccc(C)cc3C)CC2)cc1 | - | . | . | . | - | .
Cc1ccc(-c2ccccc2)n1-c1ccc(C(=O)O)cc1 | - | - | - | - | 35.6 | -
CSc1nnc2c(n1)C[C@H](c1ccccc1)[C@@H](C)[C@@H](C(=O)N1CCCC1)C2 | - | . | . | . | - | .
COc1cc(C2c3sc(=O)[nH]c3SC3C(=O)N(c4ccc(Br)cc4)C(=O)C32)ccc1O (configuration not stated) | - | - | - | - | 33.9 | -
Cc1ccc([C@@H]2CC=C(C(=O)O)[C@H](c3ccccc3F)N2S(=O)(=O)c2ccc(C)cc2)cc1 | - | - | - | - | - | .
Cc1c(C(=O)O)cccc1-c1ccc(/C=N/Nc2ccc(Br)cc2)o1 | - | - | - | - | 34.6 | 41.6
Nc1c(Cl)ncnc1N/N=C/c1ccccn1 | - | . | - | . | 54.2 | 53.8
Oc1c(C(Nc2ccccn2)c2cccnc2)cc(Cl)c2cccnc12 (configuration not stated) | - | - | - | - | - | .
COc1ccc(-c2csc(NS(=O)(=O)c3ccc([N+](=O)[O-])cc3)n2)cc1 | - | - | - | - | 36.7 | 33.6
COc1cc(/C=C2\SC(=O)N(CC(=O)Nc3cccc(C)c3)C2=O)cc([N+](=O)[O-])c1O | - | . | - | . | 30.8 | 80.2
COC(=O)[C@]12C[C@H](CC(=O)N3CCCC3)C(=O)N(Cc3ccco3)C1=C[C@H](COCc1ccccc1)O[C@@H]2C | - | . | . | . | - | .
O=[N+]([O-])c1ccc(/C=N/Nc2nc(N3CCCCC3)nc(N3CCCCC3)n2)o1 | - | - | - | - | 53.6 | 54.5
O=C(O)c1cccc(NN=C2c3ccccc3-c3ccccc32)c1 | - | - | - | - | 56.4 | 49.1
O=C1Nc2c(Cl)cc(Cl)cc2C12Nc1ccccc1S2 (configuration not stated) | - | . | - | . | - | .
Cc1ccc(CNC(=O)c2ccc3c(=O)[nH]c4c(C(=O)NCC5CCCO5)sc(=S)n4c3c2)cc1 (configuration not stated) | - | - | - | - | 33.0 | 40.8
COC(=O)C1=C(C)N(Cc2cccc(C(F)(F)F)c2)C(=NCc2ccc3c(c2)OCO3)NC1c1ccccc1C(F)(F)F (configuration not stated) | - | . | - | . | - | .
CC(=O)N1CCC(=NNc2nc3ccccc3[nH]2)CC1 | - | . | - | . | 29.7 | -
O=C(CSc1nnc2ccccn12)NC(=O)NC1CCCC1 | - | - | - | - | - | .
N=C1c2c(cc(=O)n3c2[nH]c2ccccc23)CN1CCN1CCOCC1 | - | - | - | - | 30.8 | -
CC(=O)C1CCC2C3CC=C4CC(SC(=N)N)CCC4(C)C3CCC12C (configuration not stated) | - | - | - | - | 45.8 | 37.9
c1ccc(COc2cccc(CNCc3cccnc3)c2)cc1 | - | - | - | - | - | .
C[n+]1c(/C=C/c2ccc(O)cc2)ccc2ccccc21 | - | - | - | - | - | .
CCCC[C@H](C(=O)N(C)c1cccc(OC)c1)[C@@H](O)c1ccc(C(C)=O)cc1 | - | . | . | . | - | .
O=C(NCc1ccccc1)[C@H]1CCCN1C(=O)[C@H]1CCCN1C(=O)c1ccc(Cl)cc1 | - | . | - | . | - | .
SMILES | SIAE primary | DAGLB inh | TCR-CD3 inh | HTRA1 inh | ABHD4 inh | ABHD4 confirm
CCn1cnc2cc(NCc3cccc(OC)c3O)ccc21 | - | - | - | - | + | -
COC(=O)[C@]12C[C@H](CC(=O)NCc3cccc4ccccc34)C(=O)N(CCC3=CCCCC3)C1=C[C@H](C(C)(C)C)O[C@@H]2C | - | . | - | . | - | .
N#Cc1ccccc1S(=O)(=O)N1CCN(CC(O)CN2CCOCC2)CC1 (configuration not stated) | - | - | - | - | 37.7 | -
O=[N+]([O-])c1cccc(-c2cc3cccc[n+]3cc2-c2cccc([N+](=O)[O-])c2)c1 | - | - | - | - | - | .
OC(c1ccccc1)c1ccncc1 (configuration not stated) | - | - | - | - | - | .
CCN(CC)c1ccc(C=NNC(=O)Cc2cc(=O)[nH][nH]2)c(O)c1 | - | . | . | . | 32.9 | -
FC(F)(F)c1cc(C(F)(F)F)c2ccc(N3CCN(c4ccc(Cl)cc4)CC3)nc2n1 | - | - | - | - | - | .
C=CCS/C(N)=N\N=C\c1cc(Br)cc([N+](=O)[O-])c1O | - | - | - | - | 30.6 | -
CC(C)(C)c1ccc(-c2csc(N3CCC(C(N)=O)CC3)n2)cc1 | - | . | . | . | 34.7 | 37.1
CCN1C(=O)c2cccc3c(N)ccc(c23)C1=O | - | - | - | - | 33.3 | 58.0
O=C(O)c1ccc(N/N=C/c2cn(Cc3ccc(F)cc3)c3ccccc23)cc1 | - | - | - | - | 49.5 | 55.3
CC(=O)Nc1ccc(C23CC4CC(CC(C4)C2)C3)cc1 | - | - | - | - | - | .
CCOc1cc(/C=C2\CCCc3c2nc2ccccc2c3C(=O)O)ccc1OC | - | - | - | - | 31.6 | -
COc1ccc(CCNc2ccc(C(=O)O)cc2[N+](=O)[O-])cc1OC | - | - | - | - | 45.1 | 43.2
NC(=O)C1CCN(c2nc(-c3ccc(Br)cc3)cs2)CC1 | - | - | - | - | - | .
O=C1C=C(Nc2ccc(O)cc2)CC(c2ccco2)C1 (configuration not stated) | - | - | - | - | 43.9 | -
COc1ccc(-c2nnc(CSc3nc4ccccc4c(=O)n3CC(C)C)o2)cc1OC | - | - | - | - | 31.3 | -
Cc1cc(C(=O)O)ccc1-c1ccc(/C=C2\NC(=O)N(Cc3ccc(F)cc3)C2=O)o1 | - | - | - | - | 29.9 | 78.1
C/C(=N\Nc1cccc(C(=O)O)c1)c1ccc(Cl)s1 | - | - | - | - | 39.6 | 44.8
CC1(C)c2ssc(=S)c2-c2ccccc2N1C(=O)CSC1=NCCS1 | - | - | - | - | - | .
Cc1csc(=O)n1CCC(=O)OCC(=O)Nc1cc([N+](=O)[O-])ccc1Cl | - | - | - | - | 55.6 | -
CC(=O)N1CCc2cc(Br)c(S(=O)(=O)NCc3ccc(Cl)cc3)cc21 | - | . | . | . | - | .
CCN(C(=O)c1ccc(S(C)(=O)=O)cc1)C12CC3CC(CC(C3)C1)C2 | - | - | - | - | 93.0 | -
CCCNc1c(F)c(F)c2c(C)c3ccccc3nc2c1F | - | - | - | 50.9 | 50.8 | 44.5
Oc1ccc2[nH]cc(CCc3ccccc3)c2c1-c1ccccc1 | - | . | . | . | 32.9 | -
CCCCNc1c(-c2cccc(-c3ccc(OC)cc3)c2)nc2ccc(C)cn12 | - | - | - | - | 30.1 | 35.4
COc1cc(OC)c(NC(=O)C(Sc2nc(C)cc(C)c2C#N)c2ccccc2)cc1Cl (configuration not stated) | - | . | - | . | - | .
COc1cc(/C=N/NC(=O)C(Cc2c[nH]c3ccccc23)NC(=O)OCC(C)C)cc([N+](=O)[O-])c1OCc1ccccc1 (configuration not stated) | - | - | - | - | - | .
